# Laboratory results from paper PMC8710994 (Redox Biology, 2021).
# Legend:
# [1] = tested on: APAP-induced acute liver injury; test: APAP-induced acute liver injury in mice; assay type: in vivo, C57BL/6 male mice
# [2] = MTT cytotoxicity assay, LO2; assay type: cell-based, human; details: human, LO2 cells
# Keap1 [3] = target: T1, Keap1 (Homo sapiens, UniProt Q14145); test: Cellular thermal shift assay; assay type: cell-based; details: 1 at 5.0 μM, LO2 cell lysates
# Procedure, shortened: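 LO2 lysate from 2 × 10^6 cells was diluted in PBS and split into equal aliquots. Aliquots were treated with test compound (5.0 μM) or DMSO for 30 min at room temperature, then heated individually across a temperature series. They were centrifuged, and supernatants were run on SDS-PAGE and immunoblotted for Keap1.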
# Nrf2 [4] = target: T2, Nrf2 (Homo sapiens, UniProt Q16236); test: Isothermal titration calorimetry with recombinant Nrf2; assay type: binding; details: 200 μM of 1 titrated into Nrf2 (20 μM)
# T2 sequence (Q16236 1-605): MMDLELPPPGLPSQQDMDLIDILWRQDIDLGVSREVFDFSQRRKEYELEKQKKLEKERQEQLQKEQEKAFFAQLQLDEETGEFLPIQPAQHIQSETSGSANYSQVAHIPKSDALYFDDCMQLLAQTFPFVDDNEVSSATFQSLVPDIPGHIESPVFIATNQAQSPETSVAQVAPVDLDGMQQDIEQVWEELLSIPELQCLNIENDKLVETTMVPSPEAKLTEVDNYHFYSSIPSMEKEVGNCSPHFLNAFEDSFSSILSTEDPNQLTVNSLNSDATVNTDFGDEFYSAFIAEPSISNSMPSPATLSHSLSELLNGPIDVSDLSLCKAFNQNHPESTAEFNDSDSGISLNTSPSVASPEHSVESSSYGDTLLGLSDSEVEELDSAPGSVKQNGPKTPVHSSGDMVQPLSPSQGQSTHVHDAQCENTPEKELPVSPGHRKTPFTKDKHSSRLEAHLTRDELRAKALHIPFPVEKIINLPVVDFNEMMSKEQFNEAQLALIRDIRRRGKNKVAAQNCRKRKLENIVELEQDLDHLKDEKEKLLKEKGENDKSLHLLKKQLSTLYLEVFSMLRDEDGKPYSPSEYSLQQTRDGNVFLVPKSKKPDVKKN
# mice = test: Toxicity evaluation and organ distribution in mice; assay type: in vivo
# Procedure, shortened: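 Mice received test compound at 2.5 or 5.0 mg kg−1 i.p.; body and organ weights were recorded after 6 h. Organ index = organ wet weight/body weight × 100%; the figure legend reports indexes at 12 h, n = 5. About 100 mg tissue was ground in liquid nitrogen, nitric-acid digested, and analysed for iridium by ICP-MS. Organs were fixed 24 h, sectioned at 4 μm, and H&E stained.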
# Keap1 and Nrf2 binding = Keap1 and Nrf2 binding (Homo sapiens, UniProt Q14145); test: Competitive assay; details: competitive inhibitor, double-reciprocal plot
# Procedure, shortened: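 Fluorescence polarisation kit assay. Diluted Keap1 ([…]) was combined with Nrf2 peptide (1 μM stock), BSA and test compound in kit buffer. The mix was incubated 0.5 h at ambient temperature and read at excitation 485 nm, emission 535 nm. For the competitive format, wells held […] Nrf2 with test compound at several concentrations.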
# LO2 cells [5] = test: ROS detection; assay type: cell-based, human; details: 5 μM, 8 h
# Procedure, shortened: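 LO2 cells were treated with H2O2 (800 μM, 3 h) and test compound (5 μM, 8 h). Cells were labelled with 5 μM H2DCF-DA in serum-free DMEM at 37 °C for 30 min, washed, and imaged by confocal microscopy at excitation 488 nm, emission 525 nm.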
# Keap1–Nrf2 interaction [6] = target: T3, Keap1–Nrf2 interaction (Homo sapiens, UniProt Q14145); test: Co-immunoprecipitation of Keap1 and Nrf2 in LO2 cells; assay type: cell-based; details: 5.0 μM, 8 h
# LO2 cells [7] = test: Cytoprotection against APAP-induced cytotoxicity in LO2 cells; assay type: cell-based, human
# LO2 cells [8] = test: Cellular uptake in LO2 cells by ICP-MS; assay type: in vitro ADME, human; details: 5 μM
# Procedure, shortened: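 LO2 cells were incubated with test compound at 5 μM for varying times. Iridium was then quantified by ICP-MS in whole cells and in separated nuclear and cytoplasmic fractions. Three independent experiments were run, shown as mean ± standard deviation; one-way ANOVA with Tukey's test.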
# proteasome = test: Proteasome activity fluorometric assay kit; assay type: cell-based, human; details: 5 μM, 8 h
# Procedure, shortened: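 LO2 cells were treated 8 h with test compound (5 μM). Proteasome activity was then measured with a commercial fluorometric kit, with MG132 as positive control.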
# [9] = Stability by UV-Vis and 1H NMR over 7 days; assay type: physicochemical; details: 4:1 acetonitrile/aqueous medium, seven days
# Nrf2 [10] = test: Nrf2 nuclear translocation in LO2 cells; assay type: cell-based, human; details: after 1 h
# HO-1 and NQO1 = HO-1 and NQO1 levels in LO2 cells by Western blotting; assay type: cell-based, human
# LO2 cells [11] = test: Mitochondrial membrane potential by rhodamine 123 staining in LO2 cells; assay type: cell-based, human; details: 5 μM, 8 h
# Procedure, shortened: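 LO2 cells were attached overnight, then treated 8 h with test compound (5 μM). CCCP (10 μM, 1 h) was the positive control. Cells were stained with rhodamine 123 (5 μg/mL, 30 min) for fluorescence microscopy. For quantitation, washed cells at 1.0 × 10^5 cells/mL were stained at 37 °C in the dark for 30 min and read by spectrofluorometer at excitation 505 nm, emission 534 nm.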
# [12] = Pharmacokinetic profile in mouse plasma by ICP-MS; assay type: in vivo; details: mice
# Procedure, shortened: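 After an overnight fast, C57BL/6J mice received test compound at 5.0 mg kg−1 i.p. Blood was collected into EDTA-2Na at 0, 0.5, 1, 2, 6, 12, 24 and 48 h. Plasma iridium was quantified by ICP-MS, n = 4, shown as mean ± SD.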
# Keap1–Nrf2 interaction [13] = target: T3, Keap1–Nrf2 interaction; test: Fluorescence polarization; details: read-out: Keap1–Nrf2 binding inhibition IC50; FP assay
# Nrf2 [14] = target: T2, Nrf2; test: Cellular thermal shift assay; assay type: cell-based; details: 1 at 5.0 μM, LO2 cell lysates
# Keap1 [15] = target: T1, Keap1; test: Isothermal titration calorimetry with recombinant Keap1; assay type: binding
# Procedure, shortened: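 Human His6-Keap1 was expressed in E. coli BL21(DE3) (1 mM IPTG, 37 °C, 4 h) and purified on a His column. Protein and test compound were dialysed into 20 mM Bis-Tris, 150 mM NaCl, 2 mM DTT. Compound (200 μM) was titrated into protein (20 μM) in 19 × 2 μL injections, 150 s apart, at 25 °C and 750 rpm. Control titrations were included; data were fitted with a composite model.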
# LO2 cells [16] = test: MTT cytotoxicity assay, LO2; assay type: cell-based, human; details: read-out: cytotoxicity IC50; LO2, MTT, 48 h
# [17] = 1 at 5.0 mg kg−1, 6 h after APAP challenge
# T1 sequence (Q14145 whole entry): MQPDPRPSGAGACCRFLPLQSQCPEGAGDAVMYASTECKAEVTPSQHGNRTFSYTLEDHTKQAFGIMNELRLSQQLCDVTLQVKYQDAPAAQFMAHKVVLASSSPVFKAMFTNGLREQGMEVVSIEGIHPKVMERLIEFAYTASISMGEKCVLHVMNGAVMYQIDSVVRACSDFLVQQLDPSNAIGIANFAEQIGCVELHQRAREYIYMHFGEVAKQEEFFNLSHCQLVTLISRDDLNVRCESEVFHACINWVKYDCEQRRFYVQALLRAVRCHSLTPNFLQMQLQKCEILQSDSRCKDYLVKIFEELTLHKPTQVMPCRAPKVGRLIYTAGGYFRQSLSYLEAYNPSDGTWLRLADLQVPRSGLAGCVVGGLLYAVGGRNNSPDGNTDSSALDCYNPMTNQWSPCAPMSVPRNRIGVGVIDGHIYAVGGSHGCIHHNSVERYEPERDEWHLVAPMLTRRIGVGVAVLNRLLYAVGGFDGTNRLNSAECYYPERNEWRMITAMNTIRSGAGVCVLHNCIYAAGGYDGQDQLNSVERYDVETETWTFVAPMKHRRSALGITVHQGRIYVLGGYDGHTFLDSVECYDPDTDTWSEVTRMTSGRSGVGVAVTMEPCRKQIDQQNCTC
# T3 sequence (Q14145 whole entry): as above
# Chain of Keap1 and Nrf2 binding (Q14145 whole entry): as above
compound,measurement,setting,value
"CC(=O)Nc1ccc(O)cc1 [APAP, Acetaminophen, reference compound]","serum ALT, maximum level",[1]; 12 h after APAP challenge,3334.98 U/L
same,"serum AST, maximum level",[1]; 12 h after APAP challenge,2002.31 U/L
same,serum ALT,[1]; 48 h after APAP challenge,608.41 U/L
same,serum AST,[1]; 48 h after APAP challenge,488.20 U/L
same,increase in serum ALT compared with the control group,[1]; APAP 400 mg kg−1,188 fold
same,increase in serum AST compared with the control group,[1]; APAP 400 mg kg−1,216 fold
same,percentage of necrotic liver areas,[1]; APAP 400 mg kg−1 i.p. alone (model group),21.01%
"Clc1cc(-c2ccccc2)nc2ccccc12 [Ligand 7, 4-chloro-2-phenylquinoline]",IC50 at 48 h,[2],> 100000 nM
"Cc1ccc2ccc3ccc(C)nc3c2n1 [Ligand 8, 2,9-dimethyl-1,10-phenanthroline]",IC50 at 48 h,[2],> 100000 nM
"[Ir (clpq)2 (2,9-dmphen)](PF6) [Complex 1]",shift of Keap1 melting curve,Keap1 [3],ca. 6 °C
same,binding to Nrf2 by ITC,Nrf2 [4],no binding was observed
same,"organ damage (organ morphology, organ index, H&E)","mice; 5.0 mg kg−1 i.p., 6, 12 and 24 h",did not cause organ damage
same,concentration in various organs (ICP-MS),"mice; i.p., 6 h",mainly concentrated in the liver and kidney
same,Ki,Keap1 and Nrf2 binding,1030 nM
same,effect on ROS elevation,LO2 cells [5],no significant effect
same,Nrf2 co-precipitated with Keap1,Keap1–Nrf2 interaction [6],reduction of Nrf2 co-precipitated with Keap1
same,cell viability of LO2 cells after treatment with APAP,LO2 cells [7],dose-dependent restoration of cell viability
same,cellular permeability (iridium levels in nucleus and cytoplasm),LO2 cells [8],good cellular permeability
same,effect on proteasomal inhibition,proteasome,no significant effect
same,stability,[9],good stability
same,Nrf2 accumulation in the nucleus,Nrf2 [10],induced Nrf2 accumulation in the nucleus
same,levels of HO-1 and NQO1,HO-1 and NQO1; 6 h treatment,increased
same,increase of HO-1 and NQO1 levels in Keap1 knockdown cells versus control cells,HO-1 and NQO1; Keap1 siRNA,less effective
same,increase of HO-1 and NQO1 levels after Nrf2 knockdown,HO-1 and NQO1; Nrf2 siRNA,muted
same,effect on mitochondrial dysfunction,LO2 cells [11],no significant effect
same,elimination half-life,[12]; 5 mg kg−1 i.p.,12 h
same,maximum mean peak area in plasma (Cmax),[12]; 5.0 mg kg−1 i.p.,13700 ng/mL
same,Cmax,"[12]; read-out: maximum mean peak area in plasma (Cmax), 5.0 mg kg−1 i.p.",13.4 µM
same,IC50,Keap1–Nrf2 interaction [13],1090 nM
same,reductions of AST levels,"[1]; 1 (5 mg/kg), time intervals 6, 12, 24 and 48 h after APAP",32.29–53.62%
same,decrease of serum ALT,[1]; [17],23.5%
same,decrease of serum AST,[1]; [17],25.2%
same,percentage of necrotic liver areas,[1]; APAP 400 mg kg−1 + 1 at 2.5 mg kg−1 i.p. once daily for five days,16.04%
same,percentage of necrotic liver areas,[1]; APAP 400 mg kg−1 + 1 at 5.0 mg kg−1 i.p. once daily for five days,8.99%
same,Nrf2 levels in the nucleus (liver) in comparison to the APAP group,"[1]; mice, APAP + 1",significantly increased
same,protein expression of Keap1 (liver),"[1]; mice, APAP + 1",remained basal
same,shift of Nrf2 melting curve,Nrf2 [14],no significant shift
same,-TΔS (ITC),Keap1 [15]; Keap1,-1.64 kcal/mol
same,stoichiometry N (ITC),Keap1 [15]; Keap1,0.962 ± 0.026
same,ΔG (ITC),Keap1 [15]; Keap1,-8.39 kcal/mol
same,ΔH (ITC),Keap1 [15]; Keap1,-6.75 kcal/mol
same,Kd,"Keap1 [15]; read-out: Kd (ITC), 200 μM of 1 titrated into Keap1 (20 μM), 25 °C",710 ± 790 nM
same,IC50,LO2 cells [16],48000 nM
